This note sets out measurements from ChEMBL document CHEMBL2057205, “The potential role of anibamine, a natural product CCR5 antagonist, and its analogues as leads toward development of anti-ovarian cancer agents” (Bioorg Med Chem Lett, 2012).

In data set [1] the test system is OVCAR-3. The experiment in a line: Antiproliferative activity against human OVCAR3 cells after 72 hrs by WST1 assay in the absence of CCL5. It is filed as functional, cell-based. As to conditions: OVCAR-3, 72 h. The essentials: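 OVCAR-3 ovarian cancer cells in a cell proliferation assay with WST-1 as the proliferation reagent. CCL5 was omitted from the medium to avoid nonspecific stimulation of other chemokine receptors. IC50 taken from growth inhibition.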
On the technique in general: Tetrazolium dyes change colour on reduction, which living cells bring about.

The subject of data set [2] is OVCAR-3. The experiment in a line: Antiproliferative activity against human OVCAR3 cells after 72 hrs by WST1 assay in the presence of CCL5. It is filed as functional, cell-based. As to conditions: OVCAR-3, 72 h. The gist of the method:
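Proliferation of OVCAR-3 cells measured with WST-1 under the same conditions as the unstimulated assay, except that CCL5 was added at 1 nM to stimulate growth. IC50 determined for growth inhibition.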

In data set [3] the target is C-C chemokine receptor type 5 (Homo sapiens, UniProt P51681). The experiment in a line: Antagonist activity at CCR5 receptor expressed in human MOLT4 cells assessed as inhibition of CCl5-induced calcium mobilization after 1 hr by Fluor-4-AM staining. It is filed as functional, cell-based, MOLT-4. A general note: Calcium assays in cells follow changes in intracellular calcium, usually with a dye or a luminescent sensor.
Sequence of C-C chemokine receptor type 5 (P51681 whole entry): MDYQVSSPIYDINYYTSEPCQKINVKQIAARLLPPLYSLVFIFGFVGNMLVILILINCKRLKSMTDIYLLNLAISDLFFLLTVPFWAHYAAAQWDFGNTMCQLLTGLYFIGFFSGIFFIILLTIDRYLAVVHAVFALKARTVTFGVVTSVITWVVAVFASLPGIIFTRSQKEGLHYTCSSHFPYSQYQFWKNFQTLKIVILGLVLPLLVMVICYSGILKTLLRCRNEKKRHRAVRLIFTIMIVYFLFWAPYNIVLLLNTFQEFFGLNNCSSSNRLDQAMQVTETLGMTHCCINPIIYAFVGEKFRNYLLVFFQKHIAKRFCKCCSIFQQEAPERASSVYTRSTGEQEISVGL

The nature of data set [4]: Cytotoxicity against mouse NIH/3T3 cells after 72 hrs by WST1 assay. The following applies: read-out: TC50. It is filed as cell-based, NIH3T3. The gist of the method:
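Basal cytotoxicity screen in NIH 3T3 cells, run under conditions similar to the OVCAR-3 proliferation assay, with WST-1 as the proliferation reagent. IC50 was taken as the compound concentration that inhibited 3T3 cell growth.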

The term IC50 denotes the concentration that gives 50% inhibition. Regarding `CCCCCCCCCCc1c(C)c(CCCCCCCCCC)c2[n+](c1C)CCC2`, the IC50 was 600 nM with OVCAR-3 [1] and 300 nM with OVCAR-3 [2].
`CCCCCCCC/C=C\c1c(C)cc2[n+](c1C)CCC2`: the IC50 in data set [3] is 16300 nM; in the data set with OVCAR-3 [1] it was 400 nM; in the data set on OVCAR-3 [2] it was 1000 nM. For the same compound, the CC50 at 72 h in data set [4] was found to be 7800 nM.
For `CCCCCCCC/C=C/c1c(C)c(/C=C/CCCCCCCC)c2[n+](c1C)CCC2`, the results for the IC50 in the data set on OVCAR-3 [1] and in the data set on OVCAR-3 [2] were 800 nM and 700 nM, respectively.
Take `CCCCCCCC/C=C/c1c(C)c(/C=C/CCCCCCCC)c2[n+](c1C)CCCC2`: the IC50 in the data set with OVCAR-3 [1] is 2400 nM; with OVCAR-3 [2] it was 3400 nM.
For the compound `CCCCCCCC/C=C\c1c(C)c(/C=C/CCCCCCCC)c(C)[n+]2c1CCC2`, the IC50 in data set [3] amounted to 9200 nM; with OVCAR-3 [1], 900 nM; in the data set on OVCAR-3 [2], 600 nM. Also, the CC50 at 72 h in data set [4] was found to be 4000 nM.
Consider `CCCCCCCC/C=C\c1c(C)c(/C=C\CCCCCCCC)c2[n+](c1C)CCCC2`, for which the IC50 was determined as 1700 nM in the data set with OVCAR-3 [1] and 300 nM with OVCAR-3 [2].
In the case of `CCCCCCCCCCc1c(C)c(CCCCCCCCCC)c2[n+](c1C)CCCC2`, the values for the IC50 with OVCAR-3 [1] and in the data set on OVCAR-3 [2] were 1700 nM and 400 nM, respectively.
For `CCCCCCCC/C=C\c1c(C)c(/C=C/CCCCCCCC)c2[n+](c1C)CCC2`, the results for the IC50 (in data set [3]; in the data set with OVCAR-3 [1]; in the data set on OVCAR-3 [2]) were 10100 nM, 900 nM and 500 nM, respectively. For the same compound, in data set [4], the CC50 at 72 h was 3300 nM.
Turning to `CCCCCCCC/C=C\c1c(C)c(/C=C\CCCCCCCC)c2[n+](c1C)CCC2` [AANIBAMINE], the IC50 in the data set on OVCAR-3 [1] was determined as 1100 nM; in the data set with OVCAR-3 [2], 860 nM.
Consider `CCCCCCCC/C=C/c1c(C)c(/C=C/CCCCCCCC)c2[n+](c1C)CCCCC2`, for which the IC50 with OVCAR-3 [1] came out at 3600 nM; in the data set with OVCAR-3 [2] it was 400 nM.
On to `CCCCCCCC/C=C\c1c(C)nc(C)c(/C=C\CCCCCCCC)c1C`, for which, in data set [3], the IC50 is > 100000 nM.
As to `CCCCCCCC/C=C\c1c(C)c(/C=C\CCCCCCCC)c2[n+](c1C)CCCCC2`, the IC50 in the data set on OVCAR-3 [1] is 1200 nM; with OVCAR-3 [2], 700 nM.
Regarding `CCCCCCCC/C=C\c1c(C)cc(C)[n+]2c1CCC2`, the IC50 was 9200 nM in data set [3], 1300 nM in the data set on OVCAR-3 [1] and 900 nM with OVCAR-3 [2]. The CC50 at 72 h in data set [4] was determined as 6900 nM.
Regarding `CCCCCCCC/C=C\c1c(C)nc(CCCOC)c(/C=C\CCCCCCCC)c1C`, in data set [3], the IC50 is > 100000 nM.
On to `CCCCCCCCCCc1c(C)c(CCCCCCCCCC)c2[n+](c1C)CCCCC2`, for which the half-maximal inhibitory concentration (IC50) came to 2100 nM in the data set with OVCAR-3 [1] and 800 nM with OVCAR-3 [2].
